MEKK2 WT-MEK5 = raises or lowers MEK5 binding to wildtype human MEKK2 PB1 domain; binding response (% of control), % at 10 µM; Q9Y2U5; 1.1% of 290,000 active; bead flow cytometry, Alexa488-MEK5 binding to MEKK2 WT; actives lie on both sides; in the data active = binding response below about 67% or above about 130%
ABCG2 block = blocks JC-1 efflux by human ABCG2 transporter. 0.1% of 190,000 active. IgMXP3 cells, flow cytometry. inhibition, % at 6.6 µM. AID 1325. Q9UNQ0;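 active = inhibition above 80%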;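 note: 0% = DMSO and 100% = nicardipine control wells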
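Assay system – ABCG2 IgMXP3 and barcoded ABCB1 CCRF-Adr cell mix · Input – 3 million cells/mL in well · Reagent – JC-1 fluorescent substrate · Compound – single test compound dose, 6.6 µM final · Timing – 10 min exposure at 25 °C with rotation, no wash · Detection – flow cytometry of retained JC-1 fluorescence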
MEKK2 mut-MEK5 = signal of MEK5 binding to mutant human MEKK2 PB1 domain. bead flow cytometry, Alexa488-MEK5 binding to MEKK2 mutant. percent response, % at 10 µM. 0.35% of 290,000 active; in the data active = percent response above about 24%, passing the limit was not always enough
ABCB1 inh = blocks JC-1 efflux by human ABCB1 transporter | CCRF-Adr cells, flow cytometry | AID 1326 | P08183 | 0.067% of 190,000 active | inhibition, % at 6.6 µM; in the data active = inhibition above about 40%;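 note: 0% = vehicle and 100% = reference inhibitor; higher value means more JC-1 retained so stronger ABCB1 efflux block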
MEKK3 PB1 HTS = modulators (inhibitors or enhancers) of MEK5 binding to human MEKK3 PB1 domain; bead-based flow cytometry, Alexa488-MEK5 binding to MEKK3; actives lie on both sides; 0 = blocked by unlabeled MEK5, 100 = vehicle; binding response (% of control), % at 10 µM; 1.4% of 290,000 active; Q99759;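 active = binding response more than 3 SD above or below the average of its plate-row segment, actives on both sides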;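 note: Alexa488 bead fluorescence after subtracting the streptavidin-only scavenger bead signal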
Target sequence (Q99759 whole entry, looked up, the tested form may be a part): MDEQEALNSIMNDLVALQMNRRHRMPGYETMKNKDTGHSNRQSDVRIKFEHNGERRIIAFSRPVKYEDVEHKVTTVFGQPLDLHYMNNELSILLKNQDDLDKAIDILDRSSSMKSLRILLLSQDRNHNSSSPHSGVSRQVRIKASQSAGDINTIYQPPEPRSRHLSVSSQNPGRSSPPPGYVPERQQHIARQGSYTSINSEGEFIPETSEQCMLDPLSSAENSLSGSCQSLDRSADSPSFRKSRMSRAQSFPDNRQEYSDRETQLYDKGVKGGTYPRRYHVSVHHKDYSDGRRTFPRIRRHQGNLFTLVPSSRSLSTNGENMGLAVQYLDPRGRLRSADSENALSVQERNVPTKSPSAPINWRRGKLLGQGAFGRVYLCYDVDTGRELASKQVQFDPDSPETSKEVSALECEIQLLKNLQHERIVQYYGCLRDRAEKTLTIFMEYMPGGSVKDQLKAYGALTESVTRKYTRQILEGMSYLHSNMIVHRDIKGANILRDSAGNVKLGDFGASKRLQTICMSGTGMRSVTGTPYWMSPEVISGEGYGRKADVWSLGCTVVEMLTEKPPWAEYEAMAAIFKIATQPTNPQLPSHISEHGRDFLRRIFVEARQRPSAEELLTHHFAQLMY
MEKK2wt confirm = raises or lowers MEK5 binding to wildtype human MEKK2, retest; 2.4% of 5,900 active; shares compounds with MEKK3 PB1 HTS; AID 1892; bead flow cytometry, Alexa488-MEK5 binding to MEKK2 WT; actives lie on both sides; binding response (% of control), % at 10 µM; in the data active = binding response below about 16% or above about 210%; inactive = in between
MEKK2mut confirm = signal of MEK5 binding to mutant human MEKK2, retest | shares compounds with MEKK3 PB1 HTS | bead flow cytometry, Alexa488-MEK5 binding to MEKK2 mutant | percent response, % at 10 µM | 2% of 5,900 active | AID 1893; in the data active = percent response mostly above about 71%, no sharp cut-off; inactive = mostly below about 38%;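 note: higher means compound restores mutant binding toward wildtype level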
MEKK3 confirm = confirmation of inhibitors of MEK5 binding to human MEKK3. bead flow cytometry, Alexa488-MEK5 binding to MEKK3; hits give low values. 1.8% of 5,900 active. shares compounds with MEKK3 PB1 HTS. binding response (% of control), % at 10 µM;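 active = binding response below 72% of control, or above a set upper limit, though filed actives all read lower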;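 note: 100% = DMSO only wells and 0% = binding blocked by excess unlabeled MEK5; lower values mean stronger disruption of MEK5 binding to MEKK3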
Starred values were filed as active, the others as inactive; nt = no result given; [ ] = remark or other dose. A selection: hits, their analogues and other compounds. The true share with any hit is near 2.3%.

SMILES | MEKK2 WT-MEK5 | ABCG2 block | MEKK2 mut-MEK5 | ABCB1 inh | MEKK3 PB1 HTS | MEKK2wt confirm | MEKK2mut confirm | MEKK3 confirm
CC1=C(C)C(O)N(Cc2ccccc2)C1=O (configuration not stated) | 100.0 | nt | 4.0 | nt | 105.0 | nt | nt | nt
O=C(CNC(=O)C(c1ccccc1)c1ccccc1)N/N=C/c1cccnc1 | 98.0 | nt | -5.0 | nt | 96.0 | nt | nt | nt
CCN(CC)CCNC(=S)Nc1ccc2nc(N3CCN(CC)CC3)cc(C)c2c1 | 124.0 | nt | 13.0 | nt | 103.0 | nt | nt | nt
Cc1nc(NCc2ccc3c(c2)OCO3)c2oc3ccccc3c2n1 | 81.0 | -0.1 | -15.0 | 0.0 | 70.0*[inhibitor] | 100.0 | -1.0 | 98.0
Oc1ccc(-c2n[nH]c(=S)n2-c2ccc3c(c2)OCCO3)c(O)c1 | 85.0 | -7.1 | -1.0 | -0.2 | 70.0*[inhibitor] | 105.0 | -2.0 | 97.0
CCOC(=O)c1ccc(N2NC(=O)/C(=C/c3ccc(OC(=O)c4ccco4)c(OC)c3)C2=O)cc1 | 88.0 | -20.4 | -2.0 | -1.6 | 100.0 | nt | nt | nt
Cc1ccc(CN2CCC(c3cc(-c4ccc(Cl)cc4)n[nH]3)CC2)cc1 | 167.0* | nt | 27.0* | nt | 106.0 | 155.0 | 32.0 | 109.0
COC(=O)c1ccc(NC(=O)Nc2ccc([N+](=O)[O-])cc2)cc1 | 107.0 | nt | -5.0 | nt | 102.0 | nt | nt | nt
C#CCOCCOCCOCCNc1nc(N2CCN(C(=O)[C@H](CCC(=O)O)n3cc(C(N)CC(C)C)nn3)CC2)nc(N2CCN(C(=O)[C@H](Cc3ccc(O)cc3)n3cc(C(N)CC(C)C)nn3)CC2)n1 (some centres not stated) | 110.0 | 0.0 | 9.0 | 0.2 | 105.0 | nt | nt | nt
COc1ccc2c(c1)c(CC(=O)Nc1ccc(C(C)=O)cc1)c(C)n2C(=O)c1ccc(Cl)cc1 | 92.0 | -0.3 | 1.0 | 0.2 | 47.0*[inhibitor] | 105.0 | -3.0 | 101.0
NNc1nc2c(F)cccc2s1 | 105.0 | -7.4 | 0.0 | -0.1 | 140.0* | 106.0 | 0.0 | 104.0
COc1ccccc1NC(=O)c1ccccc1N(Cc1ccccc1)S(C)(=O)=O | 103.0 | nt | 1.0 | nt | 100.0 | nt | nt | nt
CCc1cccc(C)c1NC(=S)NCc1ccccc1 | 104.0 | 10.3 | 1.0 | 0.8 | 105.0 | nt | nt | nt
O=C(Cc1cccs1)N1CCN(S(=O)(=O)c2ccc(Br)cc2)CC1 | 98.0 | 0.0 | -8.0 | 35.4 | 100.0 | nt | nt | nt
Cc1sc2ncnc(N3CCN(Cc4ccccc4)CC3)c2c1-c1ccc(F)cc1 | 105.0 | nt | 1.0 | nt | 104.0 | nt | nt | nt
O=C(COc1ccc(S(=O)(=O)N2CCOCC2)cc1)NC1CC1 | 99.0 | nt | -6.0 | nt | 100.0 | nt | nt | nt
C#CCOCCOCCOCCNc1nc(N2CCN(C(=O)[C@H](CCCCN)n3cc(C(N)CO)nn3)CC2)nc(N2CCN(C(=O)[C@H](CCC(=O)O)n3cc(C(N)CC(C)C)nn3)CC2)n1 (some centres not stated) | 68.0 | nt | 2.0 | nt | 81.0 | nt | nt | nt
CC(NC(=O)/C=C/c1ccco1)c1nc2ccccc2n1Cc1ccccc1F (configuration not stated) | 107.0 | 4.9 | 1.0 | 1.2 | 135.0* | 76.0 | -10.0 | 76.0
Cc1ccc2nsnc2c1NC(=O)c1cccc([N+](=O)[O-])c1 | 110.0 | 24.4 | 1.0 | 1.7 | 134.0* | 93.0 | -3.0 | 93.0
O=C(N/N=C/c1c(O)n(-c2ccc(Cl)cn2)c(=O)c2ccccc12)c1ccncc1 | 107.0 | 3.6 | 0.0 | -0.4 | 135.0* | 100.0 | 1.0 | 104.0
Cc1nn(C(C)C(=O)N2CCCC2)c(=O)c2nn(-c3ccccc3)c(C)c12 (configuration not stated) | 102.0 | nt | -1.0 | nt | 99.0 | nt | nt | nt
Cc1nnc(SCC(=O)NCc2ccccc2Cl)n(N)c1=O | 107.0 | 0.4 | 1.0 | 0.0 | 130.0* | 111.0 | 7.0 | 102.0
CC(C)OCCCNC(=O)CCN1C(=O)COc2ccccc21 | -2.0*[inhibitor] | 3.7 | -20.0 | 1.0 | 1.0*[inhibitor] | 108.0 | 6.0 | 106.0
O=C(NCCCO)c1ccc(CSc2nc3ccccc3c(=O)[nH]2)cc1 | 113.0 | nt | 24.0 | nt | 128.0* | 109.0 | 9.0 | 102.0
CCOc1ccccc1NC(=O)NCc1ccc2c(c1)OCO2 | 103.0 | nt | 8.0 | nt | 102.0 | nt | nt | nt
CCOC(=O)c1ccc(NC(=S)NN2CCN(C)CC2)cc1 | 58.0 | 0.9 | -6.0 | 0.3 | 41.0*[inhibitor] | 98.0 | -3.0 | 99.0
CCOC(=O)CC(NS(=O)(=O)c1ccc2[nH]cc(C(=O)O)c(=O)c2c1)c1ccc(OCC)c(OC)c1 (configuration not stated) | 97.0 | nt | 2.0 | nt | 104.0 | nt | nt | nt

Compound activity: PubChem, NMMLSC
